Results taken from publication PMC7115506 (European Journal of Medicinal Chemistry, 2018).

Tests used:
[1] = system: human leukemia K562 cells; experiment: MTT cytotoxic activity assay, K562; type: cell-based; details: for IC50: read-out: IC50 K562, MTT, 48 h; for enhancement of potency compared to that of 2d: ratio to 2d, K562
In short: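 K562 cells at 5 × 10^4 cells/ml were plated for 2 h, then exposed to test compound at 10–100,000 nM for 48 h. MTT (5 mg/mL stock) was added for a further 4 h and read on a plate reader. DMSO-treated controls were set as 100% viability. IC50 came from nonlinear regression over three independent assays.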

liver cancer HepG2 cells = experiment: MTT cytotoxic activity assay, HepG2; type: cell-based, human; details: read-out: IC50 HepG2
K562 cells [2] = experiment: Morphological changes by microscopy; type: cell-based, human; details: 30 nM
In short: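 K562 cells were kept in RPMI-1640 with 10% FBS, 2.05 mM glutamine and 1% penicillin/streptomycin at 37 °C and 5% CO2. They were exposed to test compound at 30 nM, and morphology was compared with DMSO-treated cells.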

HUVEC cells = experiment: Tube forming assay on Matrigel; type: cell-based, human; details: 10 nM, 30 nM, 100 nM; 12 h
K562 cells [3] = experiment: Flow cytometric analysis of apoptosis; type: cell-based, human; details: 30 nM; 48 h
In short: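 K562 cells (RPMI-1640, 10% FBS) were seeded in six-well plates and given DMSO or test compound at 30 or 300 nM for 0, 6, 12, 24 and 48 h. Cells were washed twice in ice-cold PBS, resuspended in binding buffer, then stained with Annexin V-FITC (10 min) and PI at 50 μg/mL (10 min) at room temperature in the dark. Flow cytometry with quadrant statistics.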

HepG2 cells [4] = experiment: Transwell assay; type: cell-based, human; details: 10 nM, 30 nM, 100 nM; 24 h
HepG2 cells [5] = experiment: Wound healing assay; type: cell-based, human; details: 48 h, DMSO 184.89 μm

| Compound | IC50 [1] | IC50 (liver cancer HepG2 cells) | enhancement of potency compared to that of 2d [1] | further results |
| --- | --- | --- | --- | --- |
| 1-(3,5-dimethylbenzyl)-5-(4-methoxyphenyl)indoline-2,3-dione [2p] | 140 ± 30 nM | 410 ± 30 nM |  |  |
| 1-(4-methoxybenzyl)-5-(thiophen-3-yl)indoline-2,3-dione [compound 4r] | 80 ± 40 nM | 3670 ± 1400 nM |  |  |
| COc1ccc(-c2ccc3c(c2)C(=O)C(=O)N3Cc2ccccc2OC)cc1 [2o, 1-(2-methoxybenzyl)-5-(4-methoxyphenyl)indoline-2,3-dione] |  |  | 8–25 folds |  |
| COc1ccc(-c2ccc3c(c2)C(=O)C(=O)N3Cc2ccc(OC)c(OC)c2)cc1 [2q, 1-(3,4-dimethoxybenzyl)-5-(4-methoxyphenyl)indoline-2,3-dione] |  |  | 8–25 folds |  |
| COc1ccc(-c2ccc3c(c2)C(=O)C(=O)N3Cc2ccc3c(c2)OCO3)cc1 [2v, 1-(benzo[d] [1, 3]dioxol-5-ylmethyl)-5-(4-methoxyphenyl)indoline-2,3-dione] |  |  | 8–25 folds |  |
| COc1ccc(CN2C(=O)C(=O)c3cc(-c4ccc(OC)cc4)ccc32)cc1 [compound 2m, 1-(4-methoxybenzyl)-5-(4-methoxyphenyl)indoline-2,3-dione] |  |  | 8–25 folds | morphological change: elongated cells (G2/M arrest morphology) (K562 cells [2]; 6 h, vs DMSO-treated cells): elongated cells increased significantly; morphological change: apoptotic cells (K562 cells [2]; 24 h): apoptotic cells were clearly observed; effect on tube formation of HUVEC cells (HUVEC cells): could inhibit the angiogenesis of HUVEC cells and have a dose-dependent inhibitory effect; apoptotic rate of K562 cells (K562 cells [3]): 43.4%; effect on HepG2 cells migration (transwell) (HepG2 cells [4]): could inhibit the HepG2 cells migration and have a dose-dependent inhibitory effect; The distance of migration (HepG2 cells [5]; 10 nM): 162.89 μm; The distance of migration (HepG2 cells [5]; 30 nM): 135.22 μm; The distance of migration (HepG2 cells [5]; 100 nM): 96.24 μm |
| COc1ccc(CN2C(=O)C(=O)c3cc(-c4ccc(C(C)(C)C)cc4)ccc32)cc1 [compound 4e, 5-(4-(tert-butyl)phenyl)-1-(4-methoxybenzyl)indoline-2,3-dione] |  |  |  | drop of cytotoxic activity from that of 4k ([1]; ratio to 4k): 15 folds |
| (Z)-ethyl 2-(1-(4-methoxybenzyl)-5-(4-methoxyphenyl)-2-oxoindolin-3-ylidene)acetate [5d] | 1240 ± 540 nM | 3390 ± 270 nM |  |  |
| (Z)-methyl 2-(1-(4-methoxybenzyl)-5-(4-methoxyphenyl)-2-oxoindolin-3-ylidene)acetate [5e] | 1900 ± 140 nM | 4730 ± 1240 nM |  |  |
